ChEMBL document CHEMBL1127682, “Resolution, absolute stereochemistry, and pharmacology of the S-(+)- and R-(-)-isomers of the apparent partial AMPA receptor agonist (R,S)-2-amino-3-(3-hydroxy-5-phenylisoxazol-4-yl)propionic acid [(R,S)-APPA]” (J Med Chem, 1994)
pEC50, pIC50, pKi: −log10 of the molar value.

How the values were obtained:
[1] = biological target: T1, Glutamate receptor ionotropic, AMPA (Rattus norvegicus, UniProt P19490+P19491+P19492+P19493); assay: Compound was evaluated for the agonist activity on AMPA receptor in rat cortical wedge preparation; assay type: functional
[2] = biological target: T1, Glutamate receptor ionotropic, AMPA; assay: Compound was evaluated for the inhibition of binding of [3H]AMPA to the AMPA receptor; assay type: protein-complex assay
[3] = biological target: Glutamate receptor ionotropic, kainate; assay: Compound was evaluated for the inhibition of binding of [3H]-Kainic acid to kianic acid receptor; assay type: protein-complex assay
[4] = biological target: Glutamate receptor ionotropic, NMDA 1 (Rattus norvegicus, UniProt P35439); assay: Compound was evaluated for the inhibition of binding of [3H]glycine to NMDA receptor
Glutamate NMDA receptor [5] = assay: Compound was evaluated for the inhibition of binding of [3H]- CPP to NMDA receptor; assay type: protein-complex assay
Glutamate NMDA receptor [6] = assay: Compound was evaluated for the inhibition of binding of [3H]- MK-801 to NMDA receptor; assay type: protein-complex assay
Rattus norvegicus = species on record: Rattus norvegicus; assay: The compound was evaluated for agonist sensitivity to antagonist NBQX; assay type: functional
In short: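 Rat cortical wedges (500-μm, cortex plus corpus callosum) superfused with Mg2+- and Ca2+-free oxygenated Krebs buffer at room temperature; agonist depolarization concentration-response curves recorded with and without 0.5 μM NBQX; pKi calculated from the parallel shift; means ± SEM of at least three experiments.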

[7] = biological target: T1, Glutamate receptor ionotropic, AMPA; assay: Compound was evaluated for the antagonist activity on AMPA receptor in rat cortical wedge preparation; assay type: functional

| Structure (SMILES) | pEC50 [1] | pIC50 [2] | pIC50 [3] | pIC50 [4] | pIC50 (Glutamate NMDA receptor [5]) | pIC50 (Glutamate NMDA receptor [6]) | pKi [7] | Log Ki (Rattus norvegicus) |
| --- | --- | --- | --- | --- | --- | --- | --- | --- |
| N[C@@H](Cc1c(O)noc1-c1ccccc1)C(=O)O | 3.64 | 5.22 | < 4.00 | < 4.00 | < 4.00 | < 4.00 | – | -6.3 |
| Cc1onc(O)c1CC(N)C(=O)O (racemic) [(R,S)-AMPA] | – | – | – | – | – | – | – | -6.56 |
| C=C(C)[C@H]1CN[C@H](C(=O)O)[C@H]1CC(=O)O [KAINIC ACID] | – | – | – | < 4.00 | < 4.00 | < 4.00 | – | -5.42 |

More lines, main results first:

| pEC50 [1] | pIC50 [2] | pIC50 [3] | pIC50 [4] | pIC50 (Glutamate NMDA receptor [5]) | pIC50 (Glutamate NMDA receptor [6]) | pKi [7] | Structure (SMILES) | Log Ki (Rattus norvegicus) |
| --- | --- | --- | --- | --- | --- | --- | --- | --- |
| 3.41 | 4.46 | < 4.00 | < 4.00 | < 4.00 | < 4.00 | – | NC(Cc1c(O)noc1-c1ccccc1)C(=O)O (racemic) | – |
| – | < 4.00 | < 4.00 | < 4.00 | < 4.00 | < 4.00 | 3.54 | N[C@H](Cc1c(O)noc1-c1ccccc1)C(=O)O | – |
